# The list is not random: actives were taken first. Their share in the collection is about 1.8%.
# DDE Tn6 FP inh: inhibitors of Tn6 peptide binding to fibrin DD(E), primary screen, biochemical, fluorescence polarization, human fibrin, Tn6 probe; Fibrinogen beta chain (Homo sapiens), P02675; Fibrin DD(E) TRITC-Tn6 fluorescence polarization displacement; inhibition, % at 8.3 µM; hit rate 0.21% among 370,000;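 active = inhibition above a per-campaign cutoff: mean of compounds within control limits plus 3 SD, cut at about 15% in these data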;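 also: 0% = median of all compound wells on the plate and 100% = blocking peptide control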
# SIAE inh: human SIAE inhibitors, primary screen, biochemical, fluorescence polarization, FP-Rh probe, 1536-well HTS; Sialate O-acetylesterase (Homo sapiens), Q9HAT2; SIAE FP-Rh probe binding; inhibition, % at 9.66 µM; hit rate 0.69% among 370,000; AID 1053197, 2014;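 active = inhibition above a cutoff: mean of compounds within the control limits plus 3 SD of those, cut at about 17% in these data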;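 also: 0% = plate median of compound wells and 100% = probe without SIAE protein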
# TCR-CD3 inh: inhibitors of human TCR-CD3 interaction, primary screen, biochemical, fluorescence, TAMRA-labeled TCR probe | T-cell receptor (TCR) | inhibition, % at 9.4 µM | hit rate 0.37% among 360,000 | AID 651800, 2012;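 also: recombinant mutant TCR 2C K166C tagged with TAMRA read by polarization; 0% = receptor in buffer alone and 100% = receptor with positive control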
# HTRA1 inh: HTRA1 serine protease inhibitors, primary screen, biochemical, fluorescence polarization, HTS; Q92743; recombinant HTRA1, FP-rhodamine activity-based probe; inhibition, % at 5.96 µM; hit rate 0.5% among 340,000; AID 504803, 2011; in the data active = inhibition above about 36%;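 also: 0% = enzyme with DMSO and 100% = wells lacking enzyme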
# mABHD4 FP: ABHD4 inhibitors, primary screen, biochemical, fluorescence polarization, mouse; purified mABHD4, FP-Rh probe fluorescence polarization; inhibition, % at 8.92 µM; hit rate 0.54% among 370,000;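 active = inhibition exceeding the mean over every tested compound plus 3 SD, cut at about 30% in these data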;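 also: 0% = plate median of compound wells and 100% = S159A mutant with DMSO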
# Target sequence (Q8VD66 whole entry, looked up): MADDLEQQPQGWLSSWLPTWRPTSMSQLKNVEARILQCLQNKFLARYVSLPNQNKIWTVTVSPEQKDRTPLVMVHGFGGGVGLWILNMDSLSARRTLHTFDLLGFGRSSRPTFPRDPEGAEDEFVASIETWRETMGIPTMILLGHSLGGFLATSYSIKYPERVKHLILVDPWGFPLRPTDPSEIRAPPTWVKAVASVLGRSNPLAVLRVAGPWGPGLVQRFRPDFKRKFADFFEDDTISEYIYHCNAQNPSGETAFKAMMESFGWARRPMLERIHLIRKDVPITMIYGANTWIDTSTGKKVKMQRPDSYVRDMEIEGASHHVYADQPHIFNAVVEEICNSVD
#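 Assay system: wild-type mouse ABHD4 protein; compound: single nominal dose of 8.92 µM, 0.89% DMSO final; schedule: 45 min + 60 min at 25 °C; measured by: FP readout, ex 525 nm / em 598 nm; evaluation: % inhibition of FP-Rh probe binding versus controls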
# DDE Tn7 FP inh: inhibitors of Tn7 peptide binding to fibrin DD(E), primary screen, biochemical, fluorescence polarization, human fibrin, Tn7 probe. Fibrinogen beta chain (Homo sapiens), P02675. FP displacement of FITC-Tn7 peptide from fibrin DD(E); 0% = median of compound wells per plate. inhibition, % at 8.3 µM. hit rate 0.13% among 370,000. AID 720508, 2013;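 active = inhibition above the mean of compounds falling within the control limits plus 3 SD of them, cut at about 14% in these data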;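 also: 0% = plate median of compound wells and 100% = 10 µM Aha-Tn7 peptide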
#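 System: human fibrin DD(E); quantity: Fibrin-DD(E) at 2 µM final; also added: fluorescent Tn7 probe at 0.1 µM; compound dosing: single nominal test concentration of 8.3 µM per compound; schedule: 10 min preincubation, 3 h with tracer, room temperature; detection: fluorescence polarization of the labelled Tn7 tracer; repeats: one replicate per compound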
# BSA probe FL: compounds interfering with TAMRA-BSA probe, counter-screen for TCR-CD3 interaction inhibitor project, biochemical, fluorescence, TAMRA-labeled BSA | hit rate 10% among 1,200 | shares compounds with TCR-CD3 inh | TAMRA-labeled BSA probe fluorescence counterscreen | inhibition, % at 9.4 µM; in the data active = inhibition above about 23%;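 also: 0% = buffer low control and 100% = reference high control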
# TCR-CD3 conf: TCR-CD3 interaction inhibitors, retest, confirmation, biochemical, fluorescence, TAMRA-labeled TCR probe; shares compounds with TCR-CD3 inh; TAMRA-labeled TCR probe fluorescence binding assay; inhibition, % at 9.4 µM; hit rate 48% among 1,200
# DDE Tn7 confirm: inhibitors of Tn7 peptide binding to fibrin DD(E), confirmation, biochemical, fluorescence polarization, human fibrin, Tn7 probe; FP displacement of TRITC-Tn7 peptide from DD(E); 0% set at plate's compound-well median; shares compounds with DDE Tn7 FP inh; hit rate 5% among 460; inhibition, % at 8.3 µM;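 active = inhibition above the campaign cutoff, the mean of compounds within control limits plus 3 SD, cut at about 14% in these data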;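 also: 100% = median FP of high control wells holding Aha-Tn7 inhibitor peptide; displacers lower polarization since freed probe rises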
# Tn7 DDE ctr: counter-screen hit for Tn7 peptide-fibrin DD(E) binding disruption; shares compounds with DDE Tn7 FP inh; TRITC-Tn7 probe displacement, fluorescence polarization; inhibition, % at 8.3 µM; hit rate 3% among 460;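 active = inhibition above the cutoff, the mean of compounds lying between the control bounds plus 3 SD of those compounds, cut at about 17% in these data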;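 also: 0% = median of compound sample wells and 100% = excess unlabeled Aha-Tn7 peptide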
# DDE Tn6 FP ctr: DD(E)-Tn6 binding inhibition, counter-screen. shares compounds with DDE Tn6 FP inh. Fibrin DD(E), TRITC-Tn6 fluorescence polarization displacement; 0% = median of compound wells, not DMSO. inhibition, % at 8.3 µM. hit rate 2% among 680. AID 720621;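 active = inhibition above the mean of test compounds lying between the control limits plus 3 SD of those, cut at about 14% in these data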;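 also: 0% = median of compound wells and 100% = wells with Aha-Tn7 blocking peptide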
# DDE Tn6 confirm: inhibitors of Tn6 peptide binding to fibrin DD(E), confirmation, biochemical, fluorescence polarization, human fibrin, Tn6 probe; AID 720631, 2013; FP displacement of TRITC-Tn6 peptide from DD(E); 0% = per-plate median of test wells; hit rate 10% among 680; shares compounds with DDE Tn6 FP inh; inhibition, % at 8.3 µM;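 active = inhibition above the mean of compounds lying within the control limits plus 3 SD, cut at about 16% in these data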;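 also: 100% = high control wells holding a competing inhibitor peptide at 10 µM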
# An asterisk follows results filed as active; . = no result given; + = active, no number. Rule as the data show it, unless noted: active = inhibition above about 19%; inactive = the rest.
SMILES,DDE Tn6 FP inh,SIAE inh,TCR-CD3 inh,HTRA1 inh,mABHD4 FP,DDE Tn7 FP inh,BSA probe FL,TCR-CD3 conf,DDE Tn6 FP ctr,DDE Tn6 confirm,others
CCOc1ccc(CC(=O)NCc2ccc3c(c2)cc(C)n3C)cc1,44.9*,2.8,30.9*,-10.9,15.6,2.2,1.0,3.3,3.0,0.4,
C[C@@H]1CN([C@H](C)CO)C(=O)c2cc(NC(=O)Nc3ccc(C(F)(F)F)cc3)ccc2O[C@H]1CN(C)S(=O)(=O)c1cccs1,54.3*,-195.1,43.1*,-158.1,-134.9,2.2,10.3,23.1*,-1.6,9.2,
CCOC(=O)c1cc(S(=O)(=O)NC2CCCCC2)cn1C,4.9,1.4,30.0*,6.2,3.5,-4.0,-4.1,2.5,.,.,
CC(OP(=O)(O)C(NC(=O)[C@H](Cc1ccc(O)cc1)NC(=O)OC(C)(C)C)C(C)C)C(=O)O (some centres not stated),-3.4,7.9,.,.,2.0,4.5,.,.,.,.,
C[C@H](CO)N1C[C@H](C)[C@@H](CN(C)S(=O)(=O)c2ccc(F)cc2)Oc2ccc(NC(=O)Nc3ccc(C(F)(F)F)cc3)cc2C1=O,41.5*,-235.9,22.3*,-141.6,-102.1,0.2,13.6,41.8*,4.8,4.1,
COCC#Cc1ccc(CC[C@H]2O[C@H]3CC[C@@H](CO)O[C@H]3C[C@H]2n2cc(C3CC3)nn2)cc1,-1.4,-2.7,.,.,-6.4,-4.6,.,.,.,.,
CC(C)CSc1nnc(-c2ccco2)n1C,-6.9,0.4,.,.,2.0,0.8,.,.,.,.,
COC(=O)C12C=C3CC(C)=C3C(=O)N1Cc1[nH]c3ccccc3c1C2 (configuration not stated),4.8,7.8,.,.,6.3,-5.3,.,.,.,.,
COc1ccc(-c2noc(C3CCCN(C(=O)Nc4cc(C)cc(C)c4)C3)n2)cc1 (configuration not stated),-0.9,-1.1,.,.,-8.3,-4.5,.,.,.,.,
COc1ccc(COc2cc(-c3cccc(OC)c3)nc3ccc(NC(=O)c4cccnc4)cc23)cc1,-1.0,-72.3,37.8*,-93.0,-2.2,-2.4,9.6,22.6*,.,.,
COc1cc(C=Nn2c(-c3cc(-c4ccccc4)n[nH]3)n[nH]c2=S)ccc1OC(C)=O,-2.2,8.6,.,.,-0.4,-5.9,.,.,.,.,
C[C@@H]1CN([C@@H](C)CO)C(=O)Cc2cc(NC(=O)Nc3ccc(C(F)(F)F)cc3)ccc2O[C@@H]1CN(C)S(=O)(=O)c1ccc(Cl)cc1,32.2*,-154.5,48.0*,-154.8,-91.2,-0.3,13.5,25.8*,0.1,11.8,
O=C1NNC(=O)C1c1ccccc1,-2.4,0.0,34.8*,5.8,3.4,-6.2,1.2,9.3,.,.,
O=C(Cc1ccccc1Cl)NCCN1C(=O)C2C3C=CC(C3)C2C1=O (configuration not stated),-7.8,-1.1,.,.,-6.1,0.4,.,.,.,.,
CC(=O)c1ccc(C(=O)Nc2nnc(-c3ccc(Cl)cc3)o2)cc1,5.0,-2.5,-11.4,-1.5,-4.2,4.1,.,.,.,.,
COc1cc(/C=C\C(=O)NCc2ccc3c(c2)cc(C)n3C)cc(OC)c1OC,22.2*,4.3,31.2*,-7.9,3.6,-8.0,-1.0,-0.6,9.9,4.6,
Cc1cc2nc3c(=O)[nH]c(=O)[nH]c3nc2c([N+](=O)[O-])c1N,-5.7,11.7,24.4*,28.9,18.3,31.2*,84.9*,102.8*,.,.,DDE Tn7 confirm=11.3;Tn7 DDE ctr=7.1
CCN(CC)S(=O)(=O)c1ccc(NC(=O)COC(=O)c2ccc(NC(=O)CC#N)cc2)cc1,0.0,-37.3,19.7*,-24.4,12.1,-9.4,-3.2,-0.2,.,.,
C[C@H](CO)N1C[C@H](C)[C@@H](CN(C)S(=O)(=O)c2cccs2)Oc2ccc(NC(=O)Nc3ccc(C(F)(F)F)cc3)cc2C1=O,51.4*,-210.1,27.6*,-123.5,-111.5,9.8,8.2,19.3*,2.3,1.2,
COc1ccc(-c2noc(C3CCCN(C(=O)NC4CCC(C)CC4)C3)n2)cc1 (configuration not stated),0.3,8.1,.,.,-0.3,8.8,.,.,.,.,
CN(C)/C=C1\SC(=S)N(c2ccc(Br)cc2)C1=O,35.6*,5.4,30.5*,-30.1,-73.3,7.3,90.0*,76.0*,4.1,31.6*,
COc1ccccc1NS(=O)(=O)c1cccc(NC(=O)Nc2cccc(Cl)c2)c1,43.4*,-236.2,36.0*,-168.0,-164.1,4.9,8.5,13.9,8.7,16.7*,
CCN(CC)c1ccc(/C=c2\sc3nc4ccccc4n3c2=O)c(O)c1,17.9*,3.7,28.1*,-8.7,24.7,4.0,28.0*,20.5*,1.0,8.2,
CCOC(=O)CC[C@@]1(C(=O)OCC)C[C@@H](CC(=O)NCc2ccc(OC)c(OC)c2)C(=O)N2CCCC=C21,-0.4,-3.4,.,.,3.5,1.7,.,.,.,.,
CC(C)C[C@@H]1COc2cc(Br)ccc2S(=O)(=O)N1Cc1cn(Cc2ccco2)nn1,-5.1,5.9,.,.,8.1,-1.9,.,.,.,.,
CC1(C)CC(=O)C=C(Nc2ccccc2NC(=O)c2cc(F)ccc2F)C1,-3.6,1.5,.,.,1.9,-7.7,.,.,.,.,
